# Data from ChEMBL document CHEMBL2029317, “(Z)-2-(2-bromophenyl)-3-{[4-(1-methyl-piperazine)amino]phenyl}acrylonitrile (DG172): an orally bioavailable PPARβ/δ-selective ligand with inverse agonistic properties” (J Med Chem, 2012).
# Active and inactive are the calls of the source. No cut-off for these calls is given here.
# Columns and labels:
# [1] = molecular target: T1, Peroxisome proliferator-activated receptor delta (Mus musculus) (UniProt P35396); assay: Displacement of fluormone Pan-PPAR Green from mouse recombinant GST-tagged PPARbeta/delta LBD at 1 uM after 60 mins by TR-FRET assay
# T1 sequence (whole entry): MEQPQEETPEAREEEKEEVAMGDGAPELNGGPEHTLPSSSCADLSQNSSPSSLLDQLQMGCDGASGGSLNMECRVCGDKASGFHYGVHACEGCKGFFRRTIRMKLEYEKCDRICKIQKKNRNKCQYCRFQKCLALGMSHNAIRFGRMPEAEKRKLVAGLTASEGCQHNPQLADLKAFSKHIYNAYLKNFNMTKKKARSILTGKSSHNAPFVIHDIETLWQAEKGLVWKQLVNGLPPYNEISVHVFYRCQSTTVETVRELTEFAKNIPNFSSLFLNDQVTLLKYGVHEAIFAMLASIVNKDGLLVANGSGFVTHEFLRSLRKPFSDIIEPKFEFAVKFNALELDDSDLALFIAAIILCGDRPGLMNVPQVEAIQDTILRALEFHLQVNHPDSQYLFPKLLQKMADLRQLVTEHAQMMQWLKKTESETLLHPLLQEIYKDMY
# Summary of the method: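 Competitive binding by LanthaScreen TR-FRET: recombinant GST-PPARβ/δ LBD, detected through a terbium-labelled anti-GST antibody, was incubated with Fluormone Pan-PPAR Green. Compound was tested at 1 μM. Read-out is the 520 nm/495 nm emission ratio after terbium excitation, as averages of triplicates ± SD.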
# [2] = molecular target: T2, Peroxisome proliferator-activated receptor delta (Mus musculus, UniProt P35396); assay: Inverse agonist activity at PPARbeta/delta in mouse C2C12 cells assessed as inhibition of Angptl4 expression after 24 hrs by RT-qPCR analysis; format: functional, cell-based
# T2 sequence (P35396 whole entry): T1 sequence (whole entry)
# [3] = molecular target: T1, Peroxisome proliferator-activated receptor delta (Mus musculus); assay: Antagonist activity at PPARbeta/delta in mouse NIH3T3 cells coexpressing LexA assessed as decrease in L165,041-induced transcriptional activation at 1 uM after 48 hrs by luciferase reporter gene assay relative to control; format: functional, cell-based
# Summary of the method: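 NIH3T3 cells were transfected with LexA-PPARα, -PPARβ/δ or -PPARγ fusion plasmids plus the 7L-TATAi luciferase reporter. From 4 h post-transfection, cells received inhibitory ligand (1 μM) for 48 h. Agonists followed: GW7647 300 nM (PPARα), L165,041 1 μM (PPARβ/δ) or GW1929 300 nM (PPARγ), or agonist solvent. Induction is luciferase activity with agonist relative to solvent; triplicates with t test.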
SMILES,Activity [1],further results
N#C/C(=C\c1cccc(Br)c1)c1ccccc1,Active,–
N#C/C(=C\c1ccc(Cl)cc1)c1ccccc1,Active,–
N#C/C(=C\c1ccccc1Br)c1ccccc1,Active,–
N#C/C(=C\c1ccc(NC2CCCCC2)cc1)c1ccccc1,Active,–
CC1CCN(c2ccc(/C=C(\C#N)c3ccccc3)cc2)CC1,Active,–
N#C/C(=C\c1ccc(N2CCCC2)cc1)c1ccccc1,Active,–
N#C/C(=C\c1ccc(Nc2ccccc2)cc1)c1ccccc1,Active,–
N#C/C(=C\c1ccccc1)c1ccccc1,Active,–
N#C/C(=C\c1ccc(N2CCCCCC2)cc1)c1ccccc1,Active,–
N#C/C(=C\c1ccc(N)cc1)c1ccccc1,Active,–
N#C/C(=C\c1ccc(C(F)(F)F)cc1)c1ccccc1,Active,–
N#C/C(=C\c1ccc(N2CCNCC2)cc1)c1ccccc1,Active,–
CN1CCN(c2ccc(/C=C(\C#N)c3ccccc3)cc2)CC1,Active,–
N#C/C(=C\c1ccc(N2CCOCC2)cc1)c1ccccc1,Active,–
CN(C)c1ccc(/C=C(\C#N)c2ccccc2)cc1,–,IC50 [2]: > 500 nM
N#C/C(=C\c1ccc(N2CCCCC2)cc1)c1ccccc1,Active,Activity [3]: Active

# Continued, in another order:
Activity [1],SMILES,further results
Active,CN(C)c1ccc(/C=C(\C#N)c2cccc(Cl)c2)cc1,–
inactive,CN(C)c1ccc(/C=C/C=C(\C#N)c2ccccc2)cc1,–
Active,CN(C)Cc1ccc(/C=C(\C#N)c2ccccc2)cc1,–
Active,COc1ccc(/C=C(\C#N)c2ccccc2)cc1,–
inactive,CN(C)c1ccc(/C=C/c2ccccc2)cc1,–
Active,CN(C)c1ccc(/C=C(\C#N)c2ccccc2I)cc1,–
Active,CN(C)c1ccc(/C=C(\C#N)c2ccc(F)cc2)cc1,–
Active,CN(C)c1ccc(/C=C(\C#N)c2ccc(Cl)cc2)cc1,–
Active,COc1ccc(/C(C#N)=C/c2ccc(N(C)C)cc2)cc1,–
inactive,CN(C)c1ccc(CC(C#N)c2ccccc2)cc1 (racemic),–
Active,CN(C)c1ccc(/C=C(\C#N)c2ccc([N+](=O)[O-])cc2)cc1,–
Active,CN(C)c1ccc(/C=C(\C#N)c2ccccc2F)cc1,–
Active,CN(C)c1ccc(/C=C(\C#N)c2ccccc2C(F)(F)F)cc1,–
Active,CN(C)c1ccc(/C=C(\C#N)c2ccccc2[N+](=O)[O-])cc1,–
Active,CN(C)c1ccc(/C=C(\C#N)c2ccccc2Br)cc1,–
Active,CN(C)c1ccc(/C=C(\C#N)c2ccccc2C#N)cc1,–
Active,COc1ccccc1/C(C#N)=C/c1ccc(N(C)C)cc1,–
inactive,CN(C)c1ccc(C(C#N)=Cc2ccccc2)cc1,–
Active,N#C/C(=C\c1ccc(Br)cc1)c1ccccc1,–
